Measurements published in ChEMBL document CHEMBL4304739, “Discovery of 3-(Indol-5-yl)-indazole Derivatives as Novel Myeloid Differentiation Protein 2/Toll-like Receptor 4 Antagonists for Treatment of Acute Lung Injury” (J Med Chem, 2019).
Calls of active or inactive are those of the source. The rule behind the calls is not given here.

What was measured:
Toll-like receptor 4 = Toll-like receptor 4 (Homo sapiens, UniProt O00206); experiment: Binding affinity to recombinant human C-terminal 10His-tagged TLR4 (Glu24 to Lys631 residues) expressed in mouse NS0 cells by surface plasmon resonance analysis
Sequence of Toll-like receptor 4 (O00206 whole entry): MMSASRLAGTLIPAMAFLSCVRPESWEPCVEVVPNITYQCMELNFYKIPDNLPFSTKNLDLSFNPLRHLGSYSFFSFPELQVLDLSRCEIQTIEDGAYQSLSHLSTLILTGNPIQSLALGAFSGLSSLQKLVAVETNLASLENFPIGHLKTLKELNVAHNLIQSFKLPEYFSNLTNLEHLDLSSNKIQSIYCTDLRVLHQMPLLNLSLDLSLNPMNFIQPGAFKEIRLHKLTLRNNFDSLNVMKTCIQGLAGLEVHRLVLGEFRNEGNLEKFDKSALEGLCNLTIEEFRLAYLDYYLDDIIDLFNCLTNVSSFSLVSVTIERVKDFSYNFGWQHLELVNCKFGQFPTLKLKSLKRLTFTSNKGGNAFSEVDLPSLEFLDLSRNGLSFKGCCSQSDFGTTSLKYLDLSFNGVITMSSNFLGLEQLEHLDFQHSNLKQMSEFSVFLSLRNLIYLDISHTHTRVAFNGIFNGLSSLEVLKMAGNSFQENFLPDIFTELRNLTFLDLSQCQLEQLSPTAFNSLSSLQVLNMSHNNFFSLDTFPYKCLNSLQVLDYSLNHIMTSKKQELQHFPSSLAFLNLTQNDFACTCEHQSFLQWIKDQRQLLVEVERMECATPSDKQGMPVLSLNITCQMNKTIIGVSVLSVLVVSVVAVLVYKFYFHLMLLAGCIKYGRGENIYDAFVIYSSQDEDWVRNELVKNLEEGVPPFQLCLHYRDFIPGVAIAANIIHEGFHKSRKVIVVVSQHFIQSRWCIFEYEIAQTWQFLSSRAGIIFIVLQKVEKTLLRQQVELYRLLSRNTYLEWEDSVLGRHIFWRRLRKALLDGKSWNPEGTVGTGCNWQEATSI

Mus musculus [1] = experiment: Antiinflammatory activity in LPS-induced C57BL/6 mouse model of acute lung injury assessed as reduction in F4/80 positive macrophage at 5 to 10 mg/kg, iv pretreated for 15 mins followed by LPS stimulation and measured after 6 hrs by ABC/hematoxylin staining-based immunohistochemistry analysis; assay type: functional, organism-based
Outline: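 Male C57BL/6 mice (18−22 g; n=8 per group). Compound in 0.1% CMC-Na given by tail vein injection 15 min before intraperitoneal LPS (20 mg/kg); controls received saline. Mice were sacrificed 6 h after LPS, and serum and lung tissue were collected.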

Mus musculus [2] = experiment: Antiinflammatory activity in LPS-induced C57BL/6 mouse model of acute lung injury assessed as reduction in TNFalpha mRNA level at 10 mg/kg, iv pretreated for 15 mins followed by LPS stimulation and measured after 6 hrs by SYBR green staining-based qRT-PCR analysis; assay type: functional, organism-based
Outline: (§1)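 Total lung RNA extracted, with DNase I removal of residual DNA. Quantitative PCR with mouse gene primers; each gene normalized to β-actin. C57BL/6 mice given compound iv 15 min before intraperitoneal LPS (20 mg/kg) and killed at 6 h.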

Mus musculus [3] = experiment: Antiinflammatory activity in LPS-induced C57BL/6 mouse model of acute lung injury assessed as reduction in COX2 mRNA level at 10 mg/kg, iv pretreated for 15 mins followed by LPS stimulation and measured after 6 hrs by SYBR green staining-based qRT-PCR analysis; assay type: functional, organism-based; outline: as §1
[4] = biological target: Tyrosine-protein kinase ABL1 (Homo sapiens) (UniProt P00519); experiment: Inhibition of wild-type human non-phosphorylated ABL1 (S229 to K512 residues) expressed in mammalian expression system at 1 uM by Kinomescan method
Sequence of Tyrosine-protein kinase ABL1 (Homo sapiens) (P00519 whole entry, the tested form may be a part): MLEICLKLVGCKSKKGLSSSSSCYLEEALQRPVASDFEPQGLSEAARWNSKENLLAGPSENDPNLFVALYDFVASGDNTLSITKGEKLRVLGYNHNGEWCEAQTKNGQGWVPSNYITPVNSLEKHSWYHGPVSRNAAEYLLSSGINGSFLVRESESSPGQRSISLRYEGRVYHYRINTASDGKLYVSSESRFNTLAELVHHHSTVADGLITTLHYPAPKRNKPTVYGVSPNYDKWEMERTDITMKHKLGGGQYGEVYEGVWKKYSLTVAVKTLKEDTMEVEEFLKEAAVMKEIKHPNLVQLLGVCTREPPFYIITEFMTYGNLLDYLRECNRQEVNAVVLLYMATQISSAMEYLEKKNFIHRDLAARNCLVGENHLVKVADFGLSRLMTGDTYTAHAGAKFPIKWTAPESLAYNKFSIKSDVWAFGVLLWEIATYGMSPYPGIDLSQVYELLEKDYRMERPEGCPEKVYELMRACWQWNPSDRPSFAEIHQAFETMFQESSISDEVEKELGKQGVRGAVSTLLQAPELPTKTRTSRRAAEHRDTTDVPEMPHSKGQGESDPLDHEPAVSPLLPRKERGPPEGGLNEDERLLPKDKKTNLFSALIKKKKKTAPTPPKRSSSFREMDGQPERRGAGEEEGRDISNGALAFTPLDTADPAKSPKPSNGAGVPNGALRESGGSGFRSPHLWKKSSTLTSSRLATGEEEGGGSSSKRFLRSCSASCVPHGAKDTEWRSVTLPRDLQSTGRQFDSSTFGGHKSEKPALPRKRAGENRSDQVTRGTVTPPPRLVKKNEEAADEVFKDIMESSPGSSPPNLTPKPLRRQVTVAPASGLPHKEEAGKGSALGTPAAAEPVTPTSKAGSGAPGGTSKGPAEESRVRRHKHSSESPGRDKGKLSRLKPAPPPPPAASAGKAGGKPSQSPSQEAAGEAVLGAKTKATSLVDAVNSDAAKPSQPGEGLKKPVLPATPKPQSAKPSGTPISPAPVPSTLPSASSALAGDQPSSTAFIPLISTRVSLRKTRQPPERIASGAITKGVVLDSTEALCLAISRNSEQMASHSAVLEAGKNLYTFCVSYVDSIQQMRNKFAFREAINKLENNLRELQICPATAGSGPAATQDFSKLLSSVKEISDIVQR
Outline: (§2)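 KINOMEscan competition binding screen at 1 μM compound. Results reported as % of control = (test − positive control)/(DMSO negative control − positive control) × 100, where lower values mean stronger hits.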

[5] = biological target: Activin receptor type-1B (Homo sapiens) (UniProt P36896); experiment: Inhibition of wild-type human ACVR1B (S187 to I505 residues) expressed in bacterial expression system at 1 uM by Kinomescan method; outline: as §2
[6] = biological target: RAC-beta serine/threonine-protein kinase (Homo sapiens) (UniProt P31751); experiment: Inhibition of wild-type human partial length AKT2 expressed in bacterial expression system at 1 uM by Kinomescan method; outline: as §2
[7] = biological target: Aurora kinase B (Homo sapiens) (UniProt Q96GD4); experiment: Inhibition of wild-type human partial length AURKB (D25 to A303 residues) expressed in mammalian expression system at 1 uM by Kinomescan method
Outline: (§3)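 Binding-competition screen on the KINOMEscan platform, run by the provider, with the test compound at 1 μM. Readout is percent of control: (test signal − positive control signal)/(negative control signal − positive control signal) × 100. The DMSO negative control is set as 100% Ctrl and a control compound as 0% Ctrl. Lower values mean stronger hits.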

[8] = biological target: Casein kinase I isoform gamma-1 (Homo sapiens) (UniProt Q9HCP0); experiment: Inhibition of wild-type human partial length CSNK1G1 (T15 to S353 residues) expressed in bacterial expression system at 1 uM by Kinomescan method; outline: as §3
[9] = biological target: Epidermal growth factor receptor (Homo sapiens) (UniProt P00533); experiment: Inhibition of wild-type human partial length EGFR (R669 to V1011 residues) expressed in bacterial expression system at 1 uM by Kinomescan method
Outline: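 KINOMEscan competition binding panel (98 kinases) run by the provider, compound screened once at 1 μM. Read-out is percent of control: [(test signal − positive control signal)/(negative control signal − positive control signal)] × 100. DMSO negative control sets 100% Ctrl and a control compound sets 0% Ctrl; lower values mean stronger hits.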

[10] = biological target: Receptor tyrosine-protein kinase erbB-4 (Homo sapiens) (UniProt Q15303); experiment: Inhibition of wild-type human partial length ERBB4 (L690 to K994 residues) expressed in bacterial expression system at 1 uM by Kinomescan method; outline: as §3
[11] = biological target: Glycogen synthase kinase-3 beta (Homo sapiens) (UniProt P49841); experiment: Inhibition of wild-type human full length GSK3B (M1 to T433 residues) expressed in mammalian expression system at 1 uM by Kinomescan method; outline: as §2
[12] = biological target: Insulin receptor (Homo sapiens) (UniProt P06213); experiment: Inhibition of wild-type human partial length INSR (P997 to E1318 residues) expressed in mammalian expression system at 1 uM by Kinomescan method; outline: as §3
[13] = biological target: Mitogen-activated protein kinase 8 (Homo sapiens) (UniProt P45983); experiment: Inhibition of wild-type human full length JNK1 (M1 to Q384 residues) expressed in mammalian expression system at 1 uM by Kinomescan method; outline: as §2
Sequence of Mitogen-activated protein kinase 8 (Homo sapiens) (P45983 whole entry, the tested form may be a part): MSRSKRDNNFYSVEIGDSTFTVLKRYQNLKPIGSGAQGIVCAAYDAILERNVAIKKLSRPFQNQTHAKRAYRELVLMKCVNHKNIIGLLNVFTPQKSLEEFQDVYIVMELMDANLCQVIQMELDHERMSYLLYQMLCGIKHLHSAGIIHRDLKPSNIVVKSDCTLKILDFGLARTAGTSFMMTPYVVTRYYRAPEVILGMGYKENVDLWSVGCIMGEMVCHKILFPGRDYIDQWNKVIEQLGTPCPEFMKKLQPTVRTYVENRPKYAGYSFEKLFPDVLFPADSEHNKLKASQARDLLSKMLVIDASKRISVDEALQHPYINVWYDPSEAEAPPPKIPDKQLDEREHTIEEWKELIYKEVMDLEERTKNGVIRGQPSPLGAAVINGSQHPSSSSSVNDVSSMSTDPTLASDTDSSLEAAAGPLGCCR

[14] = biological target: Mitogen-activated protein kinase 9 (Homo sapiens) (UniProt P45984); experiment: Inhibition of wild-type human full length JNK2 (M1 to Q382 residues) expressed in mammalian expression system at 1 uM by Kinomescan method; outline: as §2
[15] = biological target: Mitogen-activated protein kinase 10 (Homo sapiens) (UniProt P53779); experiment: Inhibition of wild-type human partial length JNK3 (V28 to Q422 residues) expressed in mammalian expression system at 1 uM by Kinomescan method; outline: as §3
[16] = biological target: Mitogen-activated protein kinase 14 (Homo sapiens) (UniProt Q16539); experiment: Inhibition of wild-type human full length p38-alpha (M1 to S360 residues) expressed in bacterial expression system at 1 uM by Kinomescan method; outline: as §2
Sequence of Mitogen-activated protein kinase 14 (Homo sapiens) (Q16539 whole entry, the tested form may be a part): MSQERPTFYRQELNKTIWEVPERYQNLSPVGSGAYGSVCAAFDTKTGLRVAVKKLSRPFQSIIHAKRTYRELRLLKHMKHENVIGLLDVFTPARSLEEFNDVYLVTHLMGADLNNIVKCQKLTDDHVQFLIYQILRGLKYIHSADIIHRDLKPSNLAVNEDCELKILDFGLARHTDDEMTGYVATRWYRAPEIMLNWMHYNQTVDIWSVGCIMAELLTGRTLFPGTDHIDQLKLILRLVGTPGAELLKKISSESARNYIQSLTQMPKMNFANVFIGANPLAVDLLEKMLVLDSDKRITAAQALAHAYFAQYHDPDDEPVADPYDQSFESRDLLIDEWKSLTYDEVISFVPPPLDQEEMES

[17] = biological target: Serine/threonine-protein kinase PAK 2 (Homo sapiens) (UniProt Q13177); experiment: Inhibition of wild-type human partial length PAK2 (P151 to R525 residues) expressed in bacterial expression system at 1 uM by Kinomescan method; outline: as §3
[18] = biological target: Serine/threonine-protein kinase PAK 4 (Homo sapiens) (UniProt O96013); experiment: Inhibition of wild-type human partial length PAK4 (Q144 to R438 residues) expressed in bacterial expression system at 1 uM by Kinomescan method; outline: as §3
[19] = biological target: Platelet-derived growth factor receptor alpha (Homo sapiens) (UniProt P16234); experiment: Inhibition of wild-type human partial length PDGFRA (V575 to D1002 residues) expressed in mammalian expression system at 1 uM by Kinomescan method; outline: as §3
Sequence of Platelet-derived growth factor receptor alpha (Homo sapiens) (P16234 whole entry, the tested form may be a part): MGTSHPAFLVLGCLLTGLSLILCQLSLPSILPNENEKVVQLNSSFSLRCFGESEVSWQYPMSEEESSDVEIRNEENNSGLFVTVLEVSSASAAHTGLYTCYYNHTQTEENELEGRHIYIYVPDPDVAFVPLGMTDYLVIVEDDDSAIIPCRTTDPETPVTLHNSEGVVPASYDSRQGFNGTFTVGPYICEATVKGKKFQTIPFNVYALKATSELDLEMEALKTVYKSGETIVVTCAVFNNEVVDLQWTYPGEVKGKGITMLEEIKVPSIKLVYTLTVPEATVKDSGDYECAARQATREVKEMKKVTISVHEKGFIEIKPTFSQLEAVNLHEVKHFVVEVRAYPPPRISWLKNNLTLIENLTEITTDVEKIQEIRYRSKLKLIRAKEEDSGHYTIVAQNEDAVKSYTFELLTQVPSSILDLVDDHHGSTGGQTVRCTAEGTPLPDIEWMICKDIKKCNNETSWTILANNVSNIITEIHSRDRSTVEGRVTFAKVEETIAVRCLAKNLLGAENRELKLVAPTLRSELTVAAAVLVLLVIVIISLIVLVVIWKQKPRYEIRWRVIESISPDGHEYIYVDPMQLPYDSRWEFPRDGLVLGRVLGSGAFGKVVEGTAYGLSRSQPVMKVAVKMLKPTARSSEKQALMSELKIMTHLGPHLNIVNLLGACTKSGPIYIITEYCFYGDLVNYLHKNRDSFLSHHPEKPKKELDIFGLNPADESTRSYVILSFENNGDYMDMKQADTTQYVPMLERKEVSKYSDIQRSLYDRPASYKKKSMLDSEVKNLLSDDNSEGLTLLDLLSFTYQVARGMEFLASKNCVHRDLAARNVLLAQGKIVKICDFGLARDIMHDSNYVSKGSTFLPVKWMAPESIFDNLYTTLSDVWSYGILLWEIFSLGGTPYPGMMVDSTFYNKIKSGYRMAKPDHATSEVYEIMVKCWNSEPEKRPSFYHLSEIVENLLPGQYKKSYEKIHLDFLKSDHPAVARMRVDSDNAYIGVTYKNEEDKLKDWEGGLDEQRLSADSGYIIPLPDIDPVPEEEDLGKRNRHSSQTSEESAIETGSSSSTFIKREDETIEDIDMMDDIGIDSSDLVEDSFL

[20] = biological target: Serine/threonine-protein kinase pim-2 (Homo sapiens) (UniProt Q9P1W9); experiment: Inhibition of wild-type human partial length PIM2 (M1 to E291 residues) expressed in bacterial expression system at 1 uM by Kinomescan method; outline: as §3
Sequence of Serine/threonine-protein kinase pim-2 (Homo sapiens) (Q9P1W9 whole entry, looked up, the tested form may be a part): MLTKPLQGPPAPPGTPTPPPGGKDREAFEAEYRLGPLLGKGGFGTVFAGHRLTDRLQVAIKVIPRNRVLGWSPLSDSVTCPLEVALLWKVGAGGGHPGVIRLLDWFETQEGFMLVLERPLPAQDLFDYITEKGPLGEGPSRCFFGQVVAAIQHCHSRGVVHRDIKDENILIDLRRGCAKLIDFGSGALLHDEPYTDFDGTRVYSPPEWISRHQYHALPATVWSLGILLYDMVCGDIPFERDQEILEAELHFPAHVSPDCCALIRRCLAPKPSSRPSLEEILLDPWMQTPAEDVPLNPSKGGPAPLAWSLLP

[21] = biological target: Serine/threonine-protein kinase PLK1 (Homo sapiens) (UniProt P53350); experiment: Inhibition of wild-type human partial length PLK1 (A33 to F325 residues) expressed in mammalian expression system at 1 uM by Kinomescan method; outline: as §3
Sequence of Serine/threonine-protein kinase PLK1 (Homo sapiens) (P53350 whole entry, the tested form may be a part): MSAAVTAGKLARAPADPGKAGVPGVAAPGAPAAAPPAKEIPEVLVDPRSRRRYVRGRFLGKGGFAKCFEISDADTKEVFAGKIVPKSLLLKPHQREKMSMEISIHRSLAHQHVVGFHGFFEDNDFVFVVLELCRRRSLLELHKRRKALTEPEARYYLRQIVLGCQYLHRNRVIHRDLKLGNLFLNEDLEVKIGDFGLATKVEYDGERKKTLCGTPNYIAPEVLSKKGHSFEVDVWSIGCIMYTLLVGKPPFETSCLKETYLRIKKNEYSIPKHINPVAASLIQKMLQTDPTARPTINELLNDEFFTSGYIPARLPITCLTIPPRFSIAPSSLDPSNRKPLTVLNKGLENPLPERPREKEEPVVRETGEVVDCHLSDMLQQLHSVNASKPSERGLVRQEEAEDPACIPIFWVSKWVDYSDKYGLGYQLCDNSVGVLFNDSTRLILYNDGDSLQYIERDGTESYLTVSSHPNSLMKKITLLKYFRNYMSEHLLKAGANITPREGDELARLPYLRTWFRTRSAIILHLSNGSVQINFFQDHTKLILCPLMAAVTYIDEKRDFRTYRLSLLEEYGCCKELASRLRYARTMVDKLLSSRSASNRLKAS

[22] = biological target: Serine/threonine-protein kinase PLK3 (Homo sapiens) (UniProt Q9H4B4); experiment: Inhibition of wild-type human partial length PLK3 (A42 to L334 residues) expressed in mammalian expression system at 1 uM by Kinomescan method; outline: as §3

For O=C(Nc1ccc2[nH]nc(-c3ccc4[nH]ccc4c3)c2c1)c1c(Cl)cccc1Cl, the Kd (Toll-like receptor 4) was 146 µM, the Activity (Mus musculus [1]) was “Active” and the Activity (Mus musculus [2]) was “Active”. For the same compound, the Activity (Mus musculus [3]) was “Active”, the inhibition [4] was “inactive” and the inhibition [5] was “inactive”. The inhibition [6] was “inactive”, the inhibition [7] was “inactive” and the inhibition [8] was “inactive”. The inhibition [9] was “inactive”, the inhibition [10] was “inactive” and the inhibition [11] was “inactive”. For the same compound, the inhibition [12] was “inactive”, the inhibition [13] was “inactive” and the inhibition [14] was “inactive”. For the same compound, the inhibition [15] was “inactive”, the inhibition [16] was “inactive” and the inhibition [17] was “inactive”. The inhibition [18] was “inactive”, the inhibition [19] was “inactive” and the inhibition [20] was “inactive”. The inhibition [21] was “inactive” and the inhibition [22] was “inactive”.
